In ChEMBL document CHEMBL3611976, “Synthesis of new 4-phenylpyrimidine-2(1H)-thiones and their potency to inhibit COX-1 and COX-2” (Eur J Med Chem, 2015):
Calls of active or inactive are those of the source. The calls are words filed in the database; no cut-off is given here.

Assays:
[1] = Downregulation of NF-kappaB1 gene expression in differentiated human THP1 cells stimulated with LPS at 50 ug/ml preincubated for 1 hr followed by LPS stimulation measured after 3 hrs by real-time PCR analysis; format: functional, cell-based; settings: THP-1
Method in brief: (§1)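 THP-1 monocytes differentiated to macrophages with 12 nM PMA for 48 h. Cells were treated with compound ([…]) for 1 h, with 0.1% DMSO as calibrator. They were then stimulated with LPS O55:B5 at 7.5 ng/ml, except the DMSO well, for another 3 h. Cells were washed twice with cold PBS. Total RNA was extracted and reverse-transcribed. TaqMan qPCR was run in duplicate with GAPDH as reference.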

[2] = biological target: T1, Prostaglandin G/H synthase 2 (Homo sapiens) (UniProt P35354); assay: Inhibition of COX2 in differentiated human THP1 cells assessed as […] LPS-induced COX2 gene expression at 50 ug/ml preincubated for 1 hr followed by LPS induction measured after 3 hrs by real-time PCR analysis; format: cell-based; settings: THP-1; method in brief: as §1
T1 sequence (whole entry): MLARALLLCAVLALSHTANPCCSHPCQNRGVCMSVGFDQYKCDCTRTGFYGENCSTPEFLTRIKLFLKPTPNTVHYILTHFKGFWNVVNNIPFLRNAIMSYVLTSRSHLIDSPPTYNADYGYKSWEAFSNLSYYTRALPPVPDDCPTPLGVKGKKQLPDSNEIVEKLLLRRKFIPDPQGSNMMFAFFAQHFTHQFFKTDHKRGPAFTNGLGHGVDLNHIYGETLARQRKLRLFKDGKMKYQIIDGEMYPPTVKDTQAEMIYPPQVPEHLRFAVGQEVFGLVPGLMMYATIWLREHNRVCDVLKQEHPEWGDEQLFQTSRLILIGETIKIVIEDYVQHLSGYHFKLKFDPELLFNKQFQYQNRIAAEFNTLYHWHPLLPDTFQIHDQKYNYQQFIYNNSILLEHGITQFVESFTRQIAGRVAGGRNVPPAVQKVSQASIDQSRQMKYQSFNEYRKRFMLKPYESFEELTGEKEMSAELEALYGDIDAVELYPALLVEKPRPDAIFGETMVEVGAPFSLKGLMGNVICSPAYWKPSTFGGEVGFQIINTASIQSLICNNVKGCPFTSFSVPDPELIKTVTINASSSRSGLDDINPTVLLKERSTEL

[3] = biological target: Prostaglandin G/H synthase 1 (Ovis aries) (UniProt P05979); assay: Inhibition of ram seminal vesicles COX-1 using arachidonic acid as substrate at 50 ug/ml preincubated for 5 mins followed by substrate addition after 20 mins by competitive PGE2 EIA method
Prostaglandin G/H synthase 1 (Ovis aries), sequence (P05979 whole entry, looked up): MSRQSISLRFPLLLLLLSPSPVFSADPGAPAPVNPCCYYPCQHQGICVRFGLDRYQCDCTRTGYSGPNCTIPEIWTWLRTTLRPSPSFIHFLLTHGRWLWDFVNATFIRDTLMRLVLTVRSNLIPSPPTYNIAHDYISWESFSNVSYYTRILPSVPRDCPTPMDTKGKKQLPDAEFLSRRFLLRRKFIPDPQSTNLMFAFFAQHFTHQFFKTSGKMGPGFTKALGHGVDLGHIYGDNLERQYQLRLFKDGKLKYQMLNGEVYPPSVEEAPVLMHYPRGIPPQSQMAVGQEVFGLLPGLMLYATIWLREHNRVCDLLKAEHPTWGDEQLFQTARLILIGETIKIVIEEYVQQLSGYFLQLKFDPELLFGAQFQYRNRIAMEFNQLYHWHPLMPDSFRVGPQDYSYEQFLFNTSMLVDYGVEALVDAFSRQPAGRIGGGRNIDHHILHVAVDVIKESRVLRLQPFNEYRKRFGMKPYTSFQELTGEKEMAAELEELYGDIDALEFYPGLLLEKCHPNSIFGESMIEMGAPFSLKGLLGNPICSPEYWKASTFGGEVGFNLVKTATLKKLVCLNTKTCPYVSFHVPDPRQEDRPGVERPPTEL

[4] = biological target: T2, Prostaglandin G/H synthase 2 (Ovis aries, UniProt P79208); assay: Inhibition of sheep placental cotyledons COX-2 using arachidonic acid as substrate preincubated for 5 mins followed by substrate addition after 20 mins by competitive PGE2 EIA method
T2 sequence (P79208 whole entry): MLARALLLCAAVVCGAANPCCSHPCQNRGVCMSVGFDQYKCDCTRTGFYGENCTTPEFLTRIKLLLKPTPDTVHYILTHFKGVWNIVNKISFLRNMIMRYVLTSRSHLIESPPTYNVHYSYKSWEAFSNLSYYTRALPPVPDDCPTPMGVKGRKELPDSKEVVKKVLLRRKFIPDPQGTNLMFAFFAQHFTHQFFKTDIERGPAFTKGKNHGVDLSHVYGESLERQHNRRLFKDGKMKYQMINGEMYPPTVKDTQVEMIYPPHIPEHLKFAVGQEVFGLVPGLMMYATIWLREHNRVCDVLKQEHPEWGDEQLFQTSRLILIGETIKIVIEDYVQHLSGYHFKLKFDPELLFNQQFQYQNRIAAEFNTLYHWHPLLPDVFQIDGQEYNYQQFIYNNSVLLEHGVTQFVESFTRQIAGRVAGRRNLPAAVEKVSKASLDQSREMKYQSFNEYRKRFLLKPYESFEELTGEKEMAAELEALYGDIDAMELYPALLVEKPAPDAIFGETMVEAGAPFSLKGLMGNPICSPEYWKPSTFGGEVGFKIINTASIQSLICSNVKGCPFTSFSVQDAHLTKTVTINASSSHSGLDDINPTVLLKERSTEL
Method in brief: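 Purified sheep placental PGHS-2 at 0.2 units/well in 0.1 M Tris/HCl with 18 mM epinephrine hydrogen tartrate, hematin and Na EDTA. Samples were preincubated for 5 min at room temperature, then arachidonic acid in ethanol was added to start the reaction. After 20 min at 37 °C the reaction was stopped with 10% formic acid. PGE2 was measured by competitive EIA absorbance, and inhibition was calculated relative to a blank.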

SMILES	Activity [1]	inhibition [2]	inhibition [3]	IC50 [4] [µM]
CC1=CC(c2ccccc2)NC(=S)N1 (stereo unspecified)	Active	Active	inactive	–
CC1=CC(c2ccccc2[N+](=O)[O-])NC(=S)N1 (racemic)	Active	Active	53%	50
CC1=CC(C(C)C)NC(=S)N1 (racemic)	–	–	inactive	–
CC1=CC(c2ccc(Br)cc2)NC(=S)N1 (racemic)	–	–	15.4%	–
CC1=CC(c2ccc(C(F)(F)F)cc2)NC(=S)N1 (racemic)	–	–	0.92%	–
CC1=CC(c2ccc(Cl)cc2)NC(=S)N1 (racemic)	–	–	10.3%	–
CC1=CC(c2ccc(Cl)cc2Cl)NC(=S)N1 (racemic)	–	–	inactive	–
CC1=CC(c2ccc(F)cc2)NC(=S)N1 (racemic)	–	–	inactive	–
CC1=CC(c2ccc([N+](=O)[O-])cc2)NC(=S)N1 (racemic)	–	–	29.8%	–
CC1=CC(c2ccccc2Cl)NC(=S)N1 (racemic)	–	–	3.06%	–
COc1ccc(C2C=C(C)NC(=S)N2)cc1 (racemic)	–	–	33.2%	–
